Our source for the inhibition values is PubChem BioAssay AID504490 (NMMLSC, 2011).

SMILES strings stand for the structures. The campaign covered roughly 340,000 compounds. About 1,100 (0.32%) were called active.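 How the source made its calls: active means inhibition above a set limit, near 3 SD of compounds lacking own fluorescence (cut at about 54% in these data); inactive means the rest.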 For the sample, actives were picked, then their nearest neighbours and some compounds at random.

The subject of this experiment is beta-arrestin 1 C-terminal peptide binding to AP2 beta2-adaptin appendage (human). Kind of experiment: blockers of arrestin peptide association with AP2 adaptin – biochemical, GPCR trafficking, flow cytometry, primary screen (AID 504490).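 Further: plate controls were DMSO wells for no effect and 5 µM unlabelled arrestin peptide for full effect.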 The settings on record: FITC-arrestin peptide / GST-AP2 beads, at 10 µM, active compounds read high, AP2 beta2 appendage carries R879A mutation. The essentials: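 System: GST-tagged AP2 beta2-adaptin appendage (R879A) on 4 µm glutathione beads / Reagent: FITC-arrestin peptide, 50 nM / Detection: HyperCyt-sampled flow cytometry, FL1 channel, ex 488/em 535 nm / Timing: 12 min plus 1 h, RT / Buffer or medium: PBS plus Tween 20 (0.05%) and BSA (0.1%)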
For orientation: Flow cytometry measures light scatter and fluorescence of single cells or particles in a stream.
Regarding `Cc1ccc(CC2C(=O)N(c3ccc(F)cc3)C(=O)C2C)cc1` (stereo not drawn), the inhibition (usually the relative decrease from the control value, in per cent) is -10.9% (inactive).
Turning to `CCN1C[C@@H]2[C@@H]3C(=O)N(Cc4ccccc4)C(=O)[C@@H]3[C@](Cc3ccccc3)(C(=O)OC)N2C1=NC1CCCCC1`, the inhibition is 4.73% (inactive).
The figure for `Cc1c(C2=CCN(S(=O)(=O)c3ccc(Cl)cc3)CC2)c2ccccc2n1C` is 6.61% (inactive); for `Cc1cc(C(=O)OCC(=O)c2c(N)n(C)c(=O)n(C)c2=O)c(C)o1` it is 104% (active).
For `Cc1ccc2[nH]cc(CCNC(=O)c3ccc([N+](=O)[O-])cc3)c2c1`, the inhibition is 5.19% (inactive).
The same measure for `Cc1csc(NC(=O)C2=COCCO2)n1`: 17.8% (inactive).
The same measure for `CCC(C)NC(=O)c1nn(C)c(=O)c2ccccc12` (stereo not drawn): -22% (inactive); for `CCC(C(=O)OC)n1cnc2scc(-c3ccc(C)cc3)c2c1=O` (stereo not drawn): -1.08% (inactive).
The figure for `OCCN1CCOCCOCCN(CCO)CCN(CCO)CC1` is -4.2% (inactive); for `Cc1ccc(Cl)cc1-c1ccc(/C=N/n2cnnc2)o1` it is 63.3% (active); for `CN(CCCC(=O)Nc1nccs1)S(=O)(=O)c1ccc(Cl)cc1` it is -5.07% (inactive).
In the case of `O=C(NCCc1ccc(Cl)cc1)C1CC(=O)N(C2CCCCC2)C1` (stereo not drawn), the inhibition was 6.36% (inactive).
As to `CCCCN(C(=O)CSCc1ccc(C)cc1)c1c(N)n(Cc2ccccc2)c(=O)[nH]c1=O`, the inhibition was -0.62% (inactive).
Consider `COc1cccc(CN2CCNC(=O)C2CC(=O)N(C)CCc2ccccn2)c1` (stereo not drawn), for which the inhibition was -2.95% (inactive).
The same measure for `CCCCNc1nc2c(c(=O)n(C)c(=O)n2C)n1Cc1cccc(OC)c1`: 13.6% (inactive).
For the compound `CC1CN(C(=O)c2ccccc2NS(=O)(=O)c2cccc([N+](=O)[O-])c2)CC(C)O1` (stereo not drawn), the inhibition was 2.09% (inactive).
The figure for `Cc1coc2c(O)cc3c(c12)OC1(N2CCCCC2)C(=O)NCCCC31` (stereo not drawn) is 9.81% (inactive).
The figure for `Cn1cnnc1Sc1ccc(CN2CCN(C3CCCC3)C(CCO)C2)o1` (stereo not drawn) is -10.1% (inactive).
The figure for `COCCNC(=O)Nc1ccc2nc(-c3ccco3)c(-c3ccco3)nc2c1` is 68% (active).
As for `CC(=O)OC1CCC2C3CCC4=C(CC(F)C(=O)C4)C3CCC12C` (stereo not drawn), the inhibition was -26.5% (inactive).
As to `COc1ccc(Cc2nnc(NC(=O)Cc3cccs3)s2)cc1`, the inhibition was 5.51% (inactive).
The same measure for `COc1ccc(C(C)(C)C)cc1NC(=O)CCN1C(=O)C2CCCCC2C1=O` (stereo not drawn): 4.94% (inactive); for `COc1ccc(CN2CCN(C(=O)CCC(=O)Nc3nnc(C(C)C)s3)CC2)cc1F`: 17.3% (inactive).
The figure for `Clc1cc(-c2ccc(/C=N/n3cnnc3)o2)ccc1Br` is 1.32% (inactive); for `COc1cccc(CNC(=O)C2CC(=O)N(C3CCCCCCC3)C2)c1` (stereo not drawn) it is -10.2% (inactive); for `Cc1ccc(NS(=O)(=O)c2cn(C)c(=O)n(C)c2=O)c(C)c1` it is -3.22% (inactive).
The figure for `CN(C(=O)COC(=O)c1cc(=O)[nH]c2ccccc12)C1CCCCC1` is 54.7% (active); for `Cc1ccc(C2(C)NC(=O)N(CC(=O)N3CC(=O)Nc4ccccc43)C2=O)cc1` (stereo not drawn) it is -7.93% (inactive).
`O=C(C1CCC1)N1CCN(c2ccccc2)CC1`: the inhibition was 4.58% (inactive).
The figure for `O=C(Nc1ccccc1)N1CCN(C2c3ccccc3-c3ccccc32)CC1` is -3.43% (inactive).
The figure for `COc1cccc(C2SCC(=O)N2c2cccc(C)c2)c1OC` (stereo not drawn) is 3.87% (inactive).
The same measure for `CC(C)(C)OC(=O)N1CCC(NC(=O)c2[nH]cnc2C(=O)N[C@@H](Cc2ccccc2)C(=O)OCc2ccccc2)CC1`: 9.22% (inactive); for `COc1cc2c(cc1OC)CN(C(=O)c1cc(=O)c3ccccc3o1)CC2`: 82.5% (active); for `Cn1c(N)c(C(=O)COC(=O)c2cnc(Cl)c(Cl)c2)c(=O)n(C)c1=O`: -4.58% (inactive).
Turning to `CC(=O)NCCNC(=O)c1cc(-c2cccc3ccccc23)nc2ccccc12`, the inhibition was 60.3% (active).
The figure for `Cc1c(C(=O)NNC(=O)c2ccncc2)oc2ccccc12` is -2.61% (inactive); for `O=C1N(Cc2ccc3c(c2)OCO3)c2ccccc2C1(O)c1c[nH]c2ccccc12` (stereo not drawn) it is 2.95% (inactive).
The figure for `CC(=O)c1cccc(NC(=O)[C@@H](NC(N)=O)C(C)C)c1` is 15.6% (inactive); for `CN(C(=O)c1cccc([N+](=O)[O-])c1)c1ccccc1C(=O)NCc1ccccc1` it is -22.1% (inactive); for `CC(Oc1ccccc1)C(=O)NN1Cc2ccccc2C1=N` (stereo not drawn) it is 59.1% (active).
The same measure for `CCOc1ccccc1OCC(=O)Nc1ccccc1C(=O)NC1CC1`: -8.99% (inactive).
Turning to `CCCn1c(O)c(CN2CCCC(C)C2)c(C)c(C#N)c1=O` (stereo not drawn), the inhibition is 11.7% (inactive).
Turning to `COc1ccc(OCC(=O)NN2Cc3ccccc3C2=N)cc1`, the inhibition was 10.9% (inactive).
As to `C/C(Cl)=C\Cn1c(Nc2cccc(C)c2)nc2c1c(=O)n(C)c(=O)n2C`, the inhibition was -6.48% (inactive).
With `Cc1ccc(S(=O)(=O)N2CCN(C(=O)c3ccccc3-c3nc4ccccc4s3)CC2)c(C)c1`, the inhibition was 66.5% (active).
In the case of `C=CCn1c(C(C)NC(=O)CC)nc2ccccc21` (stereo not drawn), the inhibition is -3.06% (inactive).
The figure for `Cc1ccc(N=C2NC(=O)/C(=C/C=C/c3ccco3)S2)cc1C` is 42.9% (inactive).
The figure for `CC(=O)Nc1ccc(S(=O)(=O)N2CCN(C(=O)c3ccccc3F)CC2)cc1` is -16.7% (inactive); for `Cc1cccn2c(=O)c(/C=C(\C#N)S(=O)(=O)c3ccc(Cl)cc3)c(N3CCC(C(N)=O)CC3)nc12` it is 3.53% (inactive); for `N#CCSc1nn(-c2ccc(F)cc2)c(=S)s1` it is 1.03% (inactive).
The figure for `COc1ccc(Cc2nnc(SCC(=O)c3cccc([N+](=O)[O-])c3)n2C)cc1` is 7.36% (inactive); for `CN(C)c1ccc(Nc2c3c4c(cccc4n(C)c2=O)C(=O)c2ccccc2-3)cc1` it is 63.5% (active); for `c1ccc(CC2CCN(c3nc4ccccc4n4cnnc34)CC2)cc1` it is -7.81% (inactive).
In the case of `Brc1ccccc1C1Nc2cccc3cccc(c23)N1`, the inhibition was 56% (active).
Take `Cc1cc(NC(=O)CCS(=O)(=O)c2ccc(F)cc2)no1`: the inhibition is -7.97% (inactive).
For the compound `Cc1ccc(CNC(=O)C2CC(=O)N(C3CCCCCCC3)C2)cc1` (stereo not drawn), the inhibition is 93.8% (active).
The same measure for `O=C(Nc1ccccc1N1CCOCC1)c1ccncc1`: -0.66% (inactive).
The figure for `Cc1cc(C)cc(C(=O)NC(=S)Nc2ccc3[nH]c(=O)[nH]c3c2)c1` is 10.9% (inactive).
